# In PubChem BioAssay AID504383 (The Scripps Research Institute Molecular Screening Center, 2011):
# In all, about 2,500 compounds went through this assay and about 1,200 (48%) were called active. The set was probably picked from earlier hits. The list shows a part of the results. Values without a mark were called inactive.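 Rule for the calls: active = mean activation above the low control average plus 3 SD, as set in the primary screen (cut at about 12% in these data); inactive = the rest.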
# Biological target: Troponin I, cardiac muscle (Homo sapiens) + Troponin T, cardiac muscle (Homo sapiens) + Troponin C, slow skeletal and cardiac muscles (Homo sapiens) (UniProt P19429+P45379+P63316)
# Assay: cardiac RTF calcium sensitivity activators, confirmation, biochemical, IANBD-TnC fluorescence, triplicate (AID 504383);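 note: 0% = DMSO at 0.472 mM calcium and 100% = DMSO at 2.9 mM calcium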
# Settings: IANBD-labeled cardiac RTF, Ca2+ sensitivity fluorescence; at 7.2 µM; stronger effect = higher value; scaled from EC20 to saturating calcium; tested at EC20 calcium, 0.472 mM
# Procedure, shortened: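 Assay system: labelled regulated thin filament protein complex; schedule: 15 min compound incubation with filaments at 25 °C; benchmarks: low control EC20 calcium, high control EC100 calcium; reagent: Ca2+ 0.472 mM, EC20 level; doses: one dose, 7.2 µM nominal; evaluation: fluorescence gain scaled between EC20 and EC100 calcium controls; signal: filament fluorescence intensity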
row,Compound,activation
1,CC/C(=N/Nc1cccc(C)c1)c1cnnc(SC)n1,12.7% (active)
2,COc1cc(/C=C/C(=O)CC(=O)/C=C/c2ccc(O)c(OC)c2)ccc1O,9.89%
3,Brc1ccc(-c2cn3nc4c(nc3n2)CCCC4)cc1,22.8% (active)
4,COc1ccc(CNC(=O)c2cc3c(s2)CS(=O)C3)cc1 (stereo unspecified),6.8%
5,CCC(=O)Nc1nc2c(c(=O)[nH]1)CCCC2,4.12%
6,CN(C)c1ccc(/C=C2\NC(=S)N(Cc3ccccc3)C2=O)cc1,217% (active)
7,Fc1ccc(-c2[nH]ncc2CN(CC2CCC2)CC2CCCO2)c(F)c1 (stereo unspecified),46.1% (active)
8,CCN(C(=O)c1cnc(NC(C)C)cc1C(F)(F)F)c1ccc(Cl)cc1,4.41%
9,COc1ccc(Nc2cccc3ccccc23)cc1,199% (active)
10,CCN1CCN(c2c(/C=C3\SC(=S)N(Cc4ccco4)C3=O)c(C)c(C#N)c(=O)n2C)CC1,4.2%
11,C/C(=N/Nc1ccnc2cc(Cl)ccc12)c1ccc(N)cc1,18.9% (active)
12,O=[N+]([O-])c1cc(-c2nc(-c3ccncc3)no2)ccc1Cl,7.62%
13,Cn1c(-c2ccc(C=O)s2)nc2c3ccccc3c3ccccc3c21,25.8% (active)
14,OCCN=C1CCCc2c1[nH]c1ccc(Cl)cc21,10.9%
15,COc1cc(OC)cc(C(=O)N(Cc2ccco2)c2c(N)n(Cc3ccccc3)c(=O)[nH]c2=O)c1,7.79%
16,CCOC(=O)C(C)Sc1nnc(Cc2cc(=O)[nH]c(=O)[nH]2)n1-c1ccc(Cl)cc1 (stereo unspecified),10.2%
17,NS(=O)(=O)c1ccc(NC(=O)COc2ccc(C(=O)c3ccc(F)cc3)cc2)cc1,1350% (active)
18,CCOc1ccc(NC(=O)/C(C#N)=C\c2ccc(N3CCCC3)c(C)c2)cc1,1.35%
19,Cc1cccc(NC(=S)Nc2ccc(N3CCOCC3)cc2)c1C,5.72%
20,NC(=O)c1c(N)sc2c1CCCCC2,7.59%
21,COc1ccc(/C=C2\Oc3cc(OC(=O)N4CCOCC4)ccc3C2=O)c(OC)c1,19.2% (active)
22,O=C(NCCOc1ccccc1Cl)C(=O)Nc1ccccc1,11.1%
23,CN(C)c1ccc(/C=C(/C#N)C(=O)NCc2ccccc2)o1,12.4% (active)
24,Cc1cc2nc(/C(C#N)=C\c3ccc(-c4ccccc4C(=O)O)o3)[nH]c2cc1C,14.2% (active)

row,Compound,activation
1,CCN(CC)CCN1C(=O)c2cccc3cc(N)cc(c23)C1=O,128% (active)
2,CN1CCC(N(CCc2ccccc2)C(=O)CCC(=O)O)CC1,146% (active)
3,CCOC(=O)c1c(-c2ccccc2Cl)csc1NC(=O)c1cc(S(=O)(=O)N2CCOCC2)ccc1C,12.7% (active)
4,N#CC12COC3(CCCCC3C1(C#N)C#N)OC2=N (stereo unspecified),2.01%
5,C=CCN1C(=O)[C@@H]2Cc3c([nH]c4ccccc34)C(c3ccc(O)cc3)N2C1=S (stereo partly specified),4.94%
6,O=C(CCc1ccc(S(=O)(=O)NCCc2ccccc2)cc1)N1CCN(Cc2ccc3c(c2)OCO3)CC1,1.31%
7,Cn1nc(-c2ccccc2)c2nc3ccccc3nc21,8.34%
8,Cc1cccn2c(=O)c(/C=C3\SC(=S)NC3=O)c(NCCCN3CCOCC3)nc12,63.9% (active)
9,CCN(CC)c1ccc2cc(-c3nc(-c4cc5ccccc5oc4=O)cs3)c(=O)oc2c1,12% (active)
10,COc1cccc(C2C3CN(C)CC=C3C(C#N)=C(N)C2(C#N)C#N)c1OC (stereo unspecified),8.43%
11,Cc1onc(-c2ccccc2)c1C(=O)Nc1nc(-c2cc(F)ccc2F)cs1,-0.1%
12,O=C(CCN1C(=O)/C(=C/c2ccccc2)SC1=S)NNC(=O)c1cccnc1,6.78%
13,CCN1C(=O)/C(=C/c2ccc(N3CCCC3)cc2)NC1=S,7.36%
14,CCCCOC(=O)Nc1nnc(C(C)C)s1,617% (active)
15,COc1ccc(/C=C2/SC(c3ccc(C)cc3)=NC2=O)cc1OC,34.6% (active)
16,Cc1ccc(NC(=O)COC(=O)/C=C/c2c(C)nn(-c3ccc(F)cc3)c2Cl)cc1F,8%
17,COCCNC(=O)/C(C#N)=C/c1ccc(N2CCOCC2)o1,9.29%
18,O=C(NC(NC(=S)Nc1ccccc1C(=O)O)C(Cl)(Cl)Cl)c1ccco1 (stereo unspecified),5.56%
19,CCc1cc(C(=O)Nc2ccc(OC)nc2)sc1C,4.99%
20,CCOc1ccc(S(=O)(=O)n2ccnc2)c2ccccc12,12.2% (active)
21,COc1ccc(C2CC(c3ccncc3)=NN2c2ccc(S(N)(=O)=O)cc2)cc1 (stereo unspecified),13.1% (active)
22,Cc1ccc(N/C=C2/Sc3ccccc3NC2=O)cc1,9.19%
23,C=CCNc1oc(COc2ccc(C)cc2)nc1C#N,25.2% (active)
24,O=c1c2ccccc2cnn1Cc1n[nH]c(=S)n1-c1ccccc1Cl,16.3% (active)

row,Compound,activation
1,O=c1[nH]c2ccccc2nc1/C=C/c1ccccc1,351% (active)
2,COc1ccccc1/C=C/CN1CCC(CO)(Cc2ccccc2)CC1,11.1%
3,COc1ccc(N2CCN(C(=O)c3ccc(OCC4CCCO4)cc3)CC2)cc1 (stereo unspecified),71% (active)
4,Cn1cc(Cl)c(-c2nc3ccccc3[nH]2)n1,20.4% (active)
5,CCNC(=O)COc1ccc(-c2ccccc2)cc1,4.33%
6,CCC(CC)C(=O)c1c[nH]c(C(=O)N2CCN(c3ccccc3F)CC2)c1,60.8% (active)
7,CN1C/C(=C\c2ccc(N3CCOCC3)cc2)C(=O)/C(=C/c2ccc(N3CCOCC3)cc2)C1,11.8% (active)
8,CCNC(=O)NNC(=O)C1CC(c2cccs2)=NO1 (stereo unspecified),4.43%
9,C=CCOc1ccccc1CNc1cccc(F)c1,7.46%
10,CCc1ccc(C(=O)NNC(=O)c2cccc(N3C(=O)CCC3=O)c2)cc1,34.6% (active)
11,CCN(CC)C(=O)C1CCC(CNS(=O)(=O)c2cccc3cccnc23)CC1 (stereo unspecified),0.91%
12,Cc1cc(C)c2c(=O)n(-c3ccccc3)[nH]c2n1,10.3%
13,Cc1ccc(Cn2nc(C)c(NC(=O)C3(C)CC3(Br)Br)c2C)cc1 (stereo unspecified),17.1% (active)
14,O=C(N/N=C/c1sc(N2CCOCC2)nc1-c1ccccc1)c1cccc(S(=O)(=O)N2CCCC2)c1,3.15%
15,CC(/C=N/Nc1ccc2nncn2n1)=C\c1ccccc1,70.4% (active)
16,O=C(Nc1ccc(N2CCN(C(=O)c3ccco3)CC2)cc1)c1ccc(F)cc1,14.9% (active)
17,O=C(CSc1nc2ccccc2s1)c1cc2ccccc2o1,14.8% (active)
18,O=c1oc2ccccc2cc1-c1ccc(O)cc1O,94.9% (active)
19,C=C1C(=O)O[C@@]23[C@H]1CC[C@@H](C)[C@@H]2CC[C@@]1(C)O[C@@H]31,11.9% (active)
20,CCOC(=O)C1=C(C)N(CCCCCC(=O)O)C(=O)NC1c1ccccc1Cl (stereo unspecified),6.32%
21,Cc1ccc2c(c1)CCCN2CC(=O)N(C)c1c(N)n(Cc2ccccc2)c(=O)[nH]c1=O,1.27%
22,CN1CCCN(Cc2cccc3ccccc23)CC1,9.8%
23,CCC(C)n1ncn(-c2ccc(N3CCN(c4ccc(OCC5COC(Cn6cncn6)(c6ccc(Cl)cc6Cl)O5)cc4)CC3)cc2)c1=O (stereo unspecified),390% (active)
24,COCCCn1c(=O)/c(=C\c2cccc(OC)c2OC)s/c1=C(/C#N)C(=O)Nc1ccc(C(=O)O)cc1,22.2% (active)

row,Compound,activation
1,COc1ccc(NC(=O)CSc2ccc3c4c(cccc24)C(=O)c2ccccc2-3)cc1,19.2% (active)
2,CCCN(CCC)CC(O)Cn1cc(/C=C/C(=O)c2cccs2)c2ccccc21 (stereo unspecified),11.6%
3,O=C(O)c1cccc(-c2ccc(/C=N/Nc3ccc([N+](=O)[O-])cc3)o2)c1,12.7% (active)
4,O=c1c(/C=C(\O)c2ccc(F)cc2)nc2ccccc2n1-c1ccccc1,6.91%
5,CC(=O)c1cc(NC(=O)c2ccccc2)c(=O)oc1/C=C/N(C)C,11.2%
6,COC(=O)N/N=C/c1cccnc1,2.85%
7,CCOC(=O)NC1(C(F)(F)F)C(=O)NC(C)=C1C(=O)OC (stereo unspecified),19.8% (active)
8,O=C1/C(=C/c2ccc(Br)cc2)Oc2cc(O)ccc21,58.7% (active)
9,CCOC(=O)C1(Cc2cccc(OC)c2)CCN(Cc2ccon2)CC1,12.7% (active)
10,Brc1ccc2[nH]c3nc(SCCN4CCOCC4)nnc3c2c1,6.16%
11,CCOC(=O)/C(=C/C=C1\Sc2cc(C)c(C)cc2N1CC)C(C)=O,4.3%
12,Nc1c(C(=O)C2CC2)sc2nc(-c3cccs3)cc(C(F)(F)F)c12,18.1% (active)
13,CCCCNC(=O)Nc1nnc(-c2ccccc2)o1,10.1%
14,COc1ccc(NC(=O)NS(=O)(=O)c2ccc(C)cc2)cn1,7.89%
15,Cc1ccc(-c2nn(-c3ccccc3)cc2/C=C2\SC(=S)N(CCCCCC(=O)O)C2=O)o1,23.1% (active)
16,CCC(Oc1cc(Cl)ccc1Cl)C(=O)NNC(=O)CCC(=O)O (stereo unspecified),12.2% (active)
17,CC(=O)N(C)c1ccc(C(O)(C(F)(F)F)C(F)(F)F)cc1,30.4% (active)
18,Cc1c(/C=N/O)c2ccccn2c1C=O,8.72%
19,CCCCNc1ccc2c3c(cccc13)C(=O)N(CCCC)C2=O,5.54%
20,CN(Cc1ccccc1)C(=O)c1[nH]cnc1C(=O)NCc1ccccc1,59.9% (active)
21,O=C(c1ccccc1)N1CCCCC1,8.78%
22,COc1ccc(/C=N/NC(=O)c2cc(OC)c(OC)c(OC)c2)cc1CN1CCc2cc(OC)c(OC)cc2C1C (stereo unspecified),28.3% (active)
23,COc1ccccc1C1=NOC(Cn2c(=O)c3c(ncn3C)n(C)c2=O)C1 (stereo unspecified),7.68%
24,CC1(C)c2ccccc2N2CC(=O)N(CC(N)=O)C21C (stereo unspecified),70.2% (active)
